ChEMBL document CHEMBL5108089, “Structure-based discovery of potent inhibitors of Axl: design, synthesis, and biological evaluation” (RSC Med Chem, 2022)
Activity calls are given as the source filed them. No cut-off for these calls is given here.

What was measured:
Calu-3 = assay: Antiproliferative activity against human Calu-3 cells assessed as inhibition of cell growth incubated for 72 hrs by CCK-8 assay; type: functional
Procedure, shortened: (§1)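 Plated at 10000 cells/well. Dose series topped at 10 uM for test compound and at 1 uM for the staurosporine reference. Read-outs were CC50 and maximum % inhibition.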

[1] = Oral bioavailability in Sprague-Dawley rat at 5 mg/kg measured upto 24 hrs by LC-MS/MS analysis; type: ADME, organism-based; settings: in vivo
143B = assay: Antiproliferative activity against human 143B cells assessed as inhibition of cell growth incubated for 72 hrs by CCK-8 assay; type: functional
RS4-11 = assay: Antiproliferative activity against human RS4-11 cells assessed as inhibition of cell growth incubated for 72 hrs by CCK-8 assay; type: functional
Procedure, shortened: (§2)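 8000 cells/well. Test compound was serially diluted from a 10 uM top concentration and staurosporine from 1 uM. CC50 and maximum % inhibition are reported.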

[2] = molecular target: Aurora kinase A (Homo sapiens) (UniProt O14965); assay: Inhibition of Aurora A (unknown origin) at 1 uM
[3] = Metabolic stability in rat liver microsomes assessed as intrinsic clearance preincubated for 10 mins followed by NADPH addition and measured upto 60 mins by LC-MS/MS analysis; type: ADME, Microsome; settings: time < 70 min, read-out: CLH
SUD4 = assay: Antiproliferative activity against human SU-DHL-4 cells assessed as inhibition of cell growth incubated for 72 hrs by CCK-8 assay; type: functional; procedure, shortened: as §2
[4] = molecular target: Tyrosine-protein kinase TXK (Homo sapiens) (UniProt P42681); assay: Inhibition of Txk (unknown origin) at 1 uM relative to control
BXPC-3 = assay: Antiproliferative activity against human BXPC-3 cells assessed as inhibition of cell growth incubated for 72 hrs by CCK-8 assay; type: functional
SW-620 = assay: Antiproliferative activity against human SW620 cells assessed as inhibition of cell growth incubated for 72 hrs by CCK-8 assay; type: functional
[5] = molecular target: Proto-oncogene tyrosine-protein kinase receptor Ret (Homo sapiens) (UniProt P07949); assay: Inhibition of Ret (unknown origin) at 1 uM relative to control
COLO 205 = assay: Antiproliferative activity against human COLO 205 cells assessed as inhibition of cell growth incubated for 72 hrs by CCK-8 assay; type: functional
ASPC1 = assay: Antiproliferative activity against human ASPC1 cells assessed as inhibition of cell growth incubated for 72 hrs by CCK-8 assay; type: functional
Procedure, shortened: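 5000 cells/well. Test compound was titrated from 10 uM and staurosporine control from 1 uM. Values are CC50 and maximum % inhibition.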

SNU-5 = assay: Antiproliferative activity against human SNU-5 cells assessed as inhibition of cell growth incubated for 72 hrs by CCK-8 assay; type: functional; procedure, shortened: as §1
A-375 = assay: Antiproliferative activity against human A-375 cells assessed as inhibition of cell growth incubated for 72 hrs by CCK-8 assay; type: functional
U-87 MG = assay: Antiproliferative activity against human U87 cells assessed as inhibition of cell growth incubated for 72 hrs by CCK-8 assay; type: functional, U-87MG ATCC
[6] = Metabolic stability in human liver microsomes assessed as half-life preincubated for 10 mins followed by NADPH addition and measured upto 60 mins by LC-MS/MS analysis; type: ADME, Microsome; settings: time < 70 min
Raji = assay: Antiproliferative activity against human Raji cells assessed as inhibition of cell growth incubated for 72 hrs by CCK-8 assay; type: functional; procedure, shortened: as §2
[7] = Metabolic stability in rat liver microsomes assessed as half-life preincubated for 10 mins followed by NADPH addition and measured upto 60 mins by LC-MS/MS analysis; type: ADME, Microsome; settings: time < 70 min
[8] = Cmax in Sprague-Dawley rat at 5 mg/kg, po measured upto 24 hrs by LC-MS/MS analysis; type: ADME, organism-based; set-up: dose 5 mg/kg, time < 24 hrs, route po; settings: in vivo
[9] = Metabolic stability in human liver microsomes assessed as intrinsic clearance preincubated for 10 mins followed by NADPH addition and measured upto 60 mins by LC-MS/MS analysis; type: ADME, Microsome; settings: time < 70 min, read-out: CLH
[10] = Clearance in Sprague-Dawley rat at 1 mg/kg, iv measured upto 24 hrs by LC-MS/MS analysis; type: ADME, organism-based; settings: in vivo
HEL 92.1.7 = assay: Antiproliferative activity against human HEL 92.1.7 cells assessed as inhibition of cell growth incubated for 72 hrs by CCK-8 assay; type: functional; procedure, shortened: as §2
[11] = Intrinsic clearance in rat; type: ADME
PC-3 = assay: Antiproliferative activity against human PC-3 cells assessed as inhibition of cell growth incubated for 72 hrs by CCK-8 assay; type: functional
HCC827 = assay: Antiproliferative activity against human HCC827 cells assessed as inhibition of cell growth incubated for 72 hrs by CCK-8 assay; type: functional
MOLM-13 = assay: Antiproliferative activity against human MOLM-13 cells assessed as inhibition of cell growth incubated for 72 hrs by CCK-8 assay; type: functional
[12] = molecular target: T1, Tyrosine-protein kinase receptor UFO (Homo sapiens, UniProt P30530); assay: Inhibition of human Axl using KKSRGDYMTMQIG as substrate incubated for 40 mins in the presence of [gamma33P]ATP by scintillation counting analysis
T1 sequence (P30530 whole entry): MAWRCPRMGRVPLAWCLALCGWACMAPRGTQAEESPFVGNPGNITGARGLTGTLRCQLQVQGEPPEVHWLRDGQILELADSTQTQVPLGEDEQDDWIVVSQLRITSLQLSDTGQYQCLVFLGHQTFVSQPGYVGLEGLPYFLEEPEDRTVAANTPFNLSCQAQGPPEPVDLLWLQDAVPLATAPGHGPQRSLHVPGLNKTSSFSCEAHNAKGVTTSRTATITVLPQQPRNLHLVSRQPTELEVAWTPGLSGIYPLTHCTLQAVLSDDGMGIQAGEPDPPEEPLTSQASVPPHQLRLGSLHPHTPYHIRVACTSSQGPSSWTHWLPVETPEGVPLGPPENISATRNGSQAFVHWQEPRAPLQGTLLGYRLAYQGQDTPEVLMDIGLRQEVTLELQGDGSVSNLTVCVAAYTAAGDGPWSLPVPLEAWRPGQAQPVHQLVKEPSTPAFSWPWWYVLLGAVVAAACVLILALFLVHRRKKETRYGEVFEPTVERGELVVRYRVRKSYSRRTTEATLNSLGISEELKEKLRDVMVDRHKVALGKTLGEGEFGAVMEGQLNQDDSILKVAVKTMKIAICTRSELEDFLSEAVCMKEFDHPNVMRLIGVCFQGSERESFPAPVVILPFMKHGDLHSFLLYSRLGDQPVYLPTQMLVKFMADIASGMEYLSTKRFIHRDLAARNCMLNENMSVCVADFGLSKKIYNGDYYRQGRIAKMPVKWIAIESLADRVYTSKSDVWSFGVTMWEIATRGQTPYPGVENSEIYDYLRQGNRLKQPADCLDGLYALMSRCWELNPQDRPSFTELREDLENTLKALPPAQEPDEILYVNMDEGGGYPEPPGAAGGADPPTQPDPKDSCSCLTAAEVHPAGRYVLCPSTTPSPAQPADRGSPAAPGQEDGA

NCI-H2052 = assay: Antiproliferative activity against human NCI-H2052 cells assessed as inhibition of cell growth incubated for 72 hrs by CCK-8 assay; type: functional
HepG2 = assay: Antiproliferative activity against human HepG2 cells assessed as inhibition of cell growth incubated for 72 hrs by CCK-8 assay; type: functional

Tyrosine-protein kinase TXK (Homo sapiens), sequence (P42681 whole entry): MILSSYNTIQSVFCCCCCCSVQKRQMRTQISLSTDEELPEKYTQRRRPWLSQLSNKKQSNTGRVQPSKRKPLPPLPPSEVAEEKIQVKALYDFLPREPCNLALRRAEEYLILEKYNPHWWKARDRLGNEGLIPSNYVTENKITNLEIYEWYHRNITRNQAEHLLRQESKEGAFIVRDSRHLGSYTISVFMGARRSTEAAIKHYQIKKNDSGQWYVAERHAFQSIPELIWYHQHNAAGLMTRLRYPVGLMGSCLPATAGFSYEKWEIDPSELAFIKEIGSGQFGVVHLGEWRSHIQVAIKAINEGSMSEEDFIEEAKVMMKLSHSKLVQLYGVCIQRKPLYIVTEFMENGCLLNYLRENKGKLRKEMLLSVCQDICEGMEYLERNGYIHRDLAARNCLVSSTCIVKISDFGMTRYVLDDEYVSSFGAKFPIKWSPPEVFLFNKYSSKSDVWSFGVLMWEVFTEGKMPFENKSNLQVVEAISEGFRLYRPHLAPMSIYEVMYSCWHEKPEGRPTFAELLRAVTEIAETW
Aurora kinase A (Homo sapiens), sequence (O14965 whole entry): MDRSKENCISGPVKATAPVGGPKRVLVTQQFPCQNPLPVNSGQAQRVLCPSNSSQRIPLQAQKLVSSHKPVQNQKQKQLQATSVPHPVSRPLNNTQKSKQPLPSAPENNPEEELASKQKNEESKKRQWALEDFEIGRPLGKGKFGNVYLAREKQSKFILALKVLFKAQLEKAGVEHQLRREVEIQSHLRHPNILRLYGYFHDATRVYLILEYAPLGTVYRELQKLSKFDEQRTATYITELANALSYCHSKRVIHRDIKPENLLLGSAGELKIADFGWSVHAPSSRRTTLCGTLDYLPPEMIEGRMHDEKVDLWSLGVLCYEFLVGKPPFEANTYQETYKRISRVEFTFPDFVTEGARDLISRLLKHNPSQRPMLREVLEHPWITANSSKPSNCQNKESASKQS
Proto-oncogene tyrosine-protein kinase receptor Ret (Homo sapiens), sequence (P07949 whole entry): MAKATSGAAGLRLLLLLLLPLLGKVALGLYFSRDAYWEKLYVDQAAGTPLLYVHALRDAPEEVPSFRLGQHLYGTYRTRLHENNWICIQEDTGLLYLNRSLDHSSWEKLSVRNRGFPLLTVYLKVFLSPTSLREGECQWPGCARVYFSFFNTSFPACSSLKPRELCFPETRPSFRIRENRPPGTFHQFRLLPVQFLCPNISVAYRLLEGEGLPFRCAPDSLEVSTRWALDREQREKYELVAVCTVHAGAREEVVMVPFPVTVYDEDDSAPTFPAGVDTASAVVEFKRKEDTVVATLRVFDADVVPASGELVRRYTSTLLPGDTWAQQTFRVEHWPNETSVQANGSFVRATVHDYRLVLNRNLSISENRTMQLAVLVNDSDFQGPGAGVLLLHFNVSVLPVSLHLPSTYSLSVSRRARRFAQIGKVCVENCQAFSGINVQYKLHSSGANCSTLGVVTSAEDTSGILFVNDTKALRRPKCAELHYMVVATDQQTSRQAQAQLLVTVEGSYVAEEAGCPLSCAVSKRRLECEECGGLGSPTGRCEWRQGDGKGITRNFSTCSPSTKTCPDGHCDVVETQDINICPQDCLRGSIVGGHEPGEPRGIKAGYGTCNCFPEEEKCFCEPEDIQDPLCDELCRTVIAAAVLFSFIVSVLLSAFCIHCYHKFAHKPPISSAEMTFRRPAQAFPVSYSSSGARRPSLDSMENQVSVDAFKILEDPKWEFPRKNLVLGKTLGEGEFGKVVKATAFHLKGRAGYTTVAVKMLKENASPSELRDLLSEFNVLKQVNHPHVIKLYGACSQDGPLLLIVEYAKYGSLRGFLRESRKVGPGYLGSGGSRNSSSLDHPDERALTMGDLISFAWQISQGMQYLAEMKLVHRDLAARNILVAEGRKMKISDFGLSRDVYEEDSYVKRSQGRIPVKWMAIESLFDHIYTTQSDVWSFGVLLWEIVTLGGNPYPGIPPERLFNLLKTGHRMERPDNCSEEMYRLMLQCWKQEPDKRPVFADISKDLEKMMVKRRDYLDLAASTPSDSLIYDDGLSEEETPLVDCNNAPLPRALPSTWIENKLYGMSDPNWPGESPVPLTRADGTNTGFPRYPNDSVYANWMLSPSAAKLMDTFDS

SMILES: CC(C)n1cnc(-c2ccccc2Nc2nc(Nc3ccc(N(C)C4CCN(C)CC4)cc3)ncc2Cl)n1
- CC50 (Calu-3): 107 nM
- bioavailability [1]: 56.1%
- CC50 (143B): 1340 nM
- CC50 (RS4-11): 138 nM
- inhibition [2]: Active
- CLint scaled [3]: 87.7 mL/min/kg
- CC50 (SUD4): 35.9 nM
- inhibition [4]: 70%
- CC50 (BXPC-3): 382 nM
- CC50 (SW-620): 349 nM
- inhibition [5]: 70%
- CC50 (COLO 205): 350 nM
- CC50 (ASPC1): 755 nM
- CC50 (SNU-5): 356 nM
- CC50 (A-375): 23.9 µM
- CC50 (U-87 MG): 3.01 µM
- half-life [6]: 60.6 min
- CC50 (Raji): 4.56 µM
- half-life [7]: 28.3 min
- Cmax [8]: 83.9 ng/mL
- CLint scaled [9]: 28.7 mL/min/kg
- clearance [10]: 36.7 mL/min/kg
- CC50 (HEL 92.1.7): 457 nM
- CLint scaled [11]: 33.9 mL/min/kg
- CC50 (PC-3): 5.59 µM
- CC50 (HCC827): 2050 nM
- CC50 (MOLM-13): 206 nM
- IC50 [12]: 5 nM
- CC50 (NCI-H2052): 1180 nM
- CC50 (HepG2): 352 nM
